Source: ChEMBL document CHEMBL1134275, “New pyridoquinoline derivatives as potential inhibitors of the fluoroquinolone efflux pump in resistant Enterobacter aerogenes strains” (2001)

Key:
Format in all cases: functional
[1] = tested on: Klebsiella aerogenes; test: Inhibitory activity against ATCC 13048 strain(Enterobacter aerogenes) in the presence of Norfloxacin and fluoroquinolone at 16 ug/mL
In short: (§1)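 Checkerboard microtitration MIC with fluoroquinolone plus test compound against E. aerogenes ATCC 13048 or its p9 derivative carrying plasmid-borne E. coli marA. Bacteria were grown in Luria-Bertani or Mueller-Hinton broth at 37 °C, with 15 µg/mL tetracycline for p9. Wells were inoculated at 10^5 cells/mL and growth was scored visually after 18 h at 37 °C. Values are means of two independent experiments.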

[2] = tested on: Klebsiella aerogenes; test: Inhibitory activity against ATCC 13048 strain(Enterobacter aerogenes) in the presence of ciprofloxacin fluoroquinolone at 16 ug/mL; in short: as §1
[3] = tested on: Klebsiella aerogenes; test: Inhibitory activity against p9- (derivative of ATCC )13048 strain(Enterobacter aerogenes) in the presence of Norfloxacin and fluoroquinolone at 16 ug/mL; in short: as §1
[4] = tested on: Klebsiella aerogenes; test: Inhibitory activity against p9- (derivative of ATCC )13048 strain(Enterobacter aerogenes) in the presence of ciprofloxacin and fluoroquinolone at 16 ug/mL; in short: as §1
[5] = tested on: Klebsiella aerogenes; test: Inhibitory activity against p9- (derivative of ATCC )13048 strain(Enterobacter aerogenes) in the presence of Norfloxacin and luoroquinolone at 16 ug/mL; in short: as §1
[6] = tested on: Klebsiella aerogenes; test: Inhibitory activity against Enterobacter aerogenes-3 istrainn the presence of ciprofloxacin and fluoroquinolone at 128 ug/mL
In short: (§2)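 Compound ranged 8–128 µg/mL, combined with norfloxacin at 16–128 µg/mL or ciprofloxacin at 4–64 µg/mL (final). Cells were grown in LB or MH broth at 37 °C and wells inoculated at 10^5 cells/mL. After 18 h at 37 °C growth was read visually. Values are means of two independent experiments.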

[7] = tested on: Klebsiella aerogenes; test: Inhibitory activity against Enterobacter aerogenes-3 strain in the presence of Norfloxacin and fluoroquinolone at 128 ug/mL; in short: as §2
[8] = tested on: Klebsiella aerogenes; test: Inhibitory activity against ATCC 13048 strain(Enterobacter aerogenes) in the presence of Norfloxacin and fluoroquinolone at a concentration of 16 ug/mL; in short: as §1
[9] = tested on: Klebsiella aerogenes; test: Inhibitory activity against ATCC 13048 strain(Enterobacter aerogenes) in the presence of Norfloxacin and fluoroquinolone at 32 ug/mL; in short: as §1
[10] = tested on: Klebsiella aerogenes; test: Inhibitory activity against ATCC 13048 strain(Enterobacter aerogenes) in the presence of ciprofloxacin fluoroquinolone at 32 ug/mL; in short: as §1
[11] = tested on: Klebsiella aerogenes; test: Inhibitory activity against Enterobacter aerogenes-3 strain in the presence of Norfloxacin and fluoroquinolone at 64 ug/mL; in short: as §2
[12] = tested on: Klebsiella aerogenes; test: Inhibitory activity against Enterobacter aerogenes-3 istrainn the presence of ciprofloxacin and fluoroquinolone at 64 ug/mL; in short: as §2

Row | Compound | MIC [1] [mg/L] | MIC [2] [mg/L] | MIC [3] [mg/L] | MIC [4] [mg/L] | MIC [5] [mg/L] | MIC [6] [mg/L] | MIC [7] [mg/L] | MIC [8] [mg/L] | MIC [9] [mg/L] | MIC [10] [mg/L] | MIC [11] [mg/L] | MIC [12] [mg/L]
1 | CCN(CC)CCSc1cc(C)nc2c(C)c3nc(C)cc(SCCN(CC)CC)c3cc12 | 0.05 | 0.025 | 1 | 0.5 | – | – | – | – | – | – | – | –
2 | Cc1cc(OCCN(C(C)C)C(C)C)c2cc3c(OCCN(C(C)C)C(C)C)cc(C)nc3c(C)c2n1 | 0.05 | 0.05 | – | 0.5 | 2 | – | – | – | – | – | – | –
3 | Cc1cc(OCCN2CCCCC2)c2cc3c(OCCN4CCCCC4)cc(C)nc3c(C)c2n1 | 0.1 | 0.025 | 1 | 0.25 | – | 32 | 128 | – | – | – | – | –
4 | Cc1cc(OCCCN(C)C)c2cc3c(OCCCN(C)C)cc(C)nc3c(C)c2n1 | 0.05 | 0.025 | 1 | 0.05 | – | 32 | 128 | – | – | – | – | –
5 | Cc1cc(OCCN(C)C)c2cc3c(OCCN(C)C)cc(C)nc3c(C)c2n1 | – | 0.025 | 1 | 0.25 | – | – | – | 0.1 | – | – | – | –
6 | Cc1cc(OCCN2CCOCC2)c2cc3c(OCCN4CCOCC4)cc(C)nc3c(C)c2n1 | 0.05 | 0.025 | 2 | 0.5 | – | – | – | – | – | – | – | –
7 | Cc1cc(SCCN(C)C)c2cc3c(SCCN(C)C)cc(C)nc3c(C)c2n1 | 0.05 | 0.025 | 0.25 | 0.25 | – | 4 | 16 | – | 0.25 | 0.1 | 64 | 8
8 | Cc1cc(SCCn2cccc2)c2cc3c(SCCn4cccc4)cc(C)nc3c(C)c2n1 | 0.025 | 0.025 | 0.5 | 0.1 | – | – | – | – | – | – | – | –
9 | Cc1cc(SCCN2CCCCC2)c2cc3c(SCCN4CCCCC4)cc(C)nc3c(C)c2n1 | 0.05 | 0.025 | 2 | 0.5 | – | – | – | – | – | – | – | –
10 | O=C(O)c1cn(C2CC2)c2cc(N3CCNCC3)c(F)cc2c1=O [CIPROFLOXACIN] | 0.025 | 0.5 | 32 | – | – | – | – | – | – | – | – | –
11 | CCn1cc(C(=O)O)c(=O)c2cc(F)c(N3CCNCC3)cc21 [NORFLOXACIN] | 0.05 | – | 128 | – | – | – | – | – | – | – | – | –
